# Hits are enriched below; roughly 3% of the tested compounds scored in any of these assays.
# NPY Y1 blocker: blocks the human neuropeptide Y Y1 receptor; P25929; HEK293-CNG Y1 cells, membrane potential fluorescence; NPY at EC95, then isoproterenol; inhibition, % at 3.6 µM; 1% of 200,000 active; AID 1040;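 active = inhibition above the campaign mean inhibition of all tested compounds plus 3 SD, cut at about 20% in these data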;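 also: 0% = DMSO wells given NPY plus isoproterenol and 100% = isoproterenol alone without NPY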
#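 Test system: HEK293 cells co-expressing NPY Y1 receptor and cyclic-nucleotide gated channel; Also added: NPY (25 nM), isoproterenol (1 µM), Ro 20-1724 (25 µM); Compound dosing: one concentration, 3.6 µM, in 0.4% DMSO; Timing: dye 3 h, compound 60 min room temperature, stimulation 45 min; Technique: Membrane-potential fluorescent dye readout.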
# Wee1 degr inh: human Wee1 degradation inhibition, primary screen. P30291. HeLa Luc-Wee1K328M stability, luciferase luminescence; 100% = proteasome inhibitor MG132 effect. reporter increase, % at 5 µM. 1.2% of 220,000 active;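 active = activation above the mean of all tested compounds plus 3 SD, set per screening run, cut at about 8.8% in these data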;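 also: cells exposed to compound for 20 h before luminescence read; 0% = DMSO alone and 100% = MG132 at 30 µM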
# Target sequence (P30291 whole entry K328M): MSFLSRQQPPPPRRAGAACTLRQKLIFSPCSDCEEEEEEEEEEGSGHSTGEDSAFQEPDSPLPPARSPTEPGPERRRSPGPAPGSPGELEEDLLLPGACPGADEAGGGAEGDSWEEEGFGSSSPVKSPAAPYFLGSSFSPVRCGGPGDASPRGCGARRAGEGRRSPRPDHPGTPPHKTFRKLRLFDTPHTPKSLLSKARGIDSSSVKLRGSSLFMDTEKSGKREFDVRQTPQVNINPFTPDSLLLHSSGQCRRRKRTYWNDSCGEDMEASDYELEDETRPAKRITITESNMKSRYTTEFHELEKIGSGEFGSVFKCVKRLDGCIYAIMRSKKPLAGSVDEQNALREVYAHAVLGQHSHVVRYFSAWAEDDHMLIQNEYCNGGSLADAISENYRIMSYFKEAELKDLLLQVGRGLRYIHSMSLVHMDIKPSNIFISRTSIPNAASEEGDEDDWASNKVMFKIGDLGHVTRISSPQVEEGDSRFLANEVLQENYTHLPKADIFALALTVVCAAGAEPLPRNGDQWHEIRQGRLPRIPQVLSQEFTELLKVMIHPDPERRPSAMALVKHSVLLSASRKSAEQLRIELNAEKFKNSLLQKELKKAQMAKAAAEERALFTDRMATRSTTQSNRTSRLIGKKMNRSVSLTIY
# NPY Y2 blocker: antagonists of human neuropeptide Y receptor Y2. inhibition, % at 2.7 µM. P49146. AID 793. NPY-Y2 expressing cells, antagonist mode. 0.99% of 140,000 active; in the data active = inhibition above about 17%;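 also: 0% = vehicle with agonist challenge and 100% = reference antagonist with challenge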
# NPY-Y1 PAM-ag: potentiators or agonists of human neuropeptide Y receptor Y1 | P25929 | NPY-Y1 expressing cells, potentiator/agonist activation | activation, % at 3.6 µM | 0.37% of 220,000 active | AID 1304; in the data active = activation above about 33%, passing the limit was not always enough;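 also: cells stimulated with NPY at EC10 then isoproterenol at EC100; 0% = low agonist plus stimulus and 100% = saturating agonist plus stimulus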
# NPY-Y2 PAM-ag: potentiates or activates human NPY-Y2 receptor. cells expressing NPY-Y2, potentiator/agonist read-out. activation, % at 3.6 µM. 0.45% of 220,000 active; in the data active = activation above about 27%;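 also: cells stimulated with NPY near EC25 plus isoproterenol at EC100; 0% = vehicle plus submaximal agonist and 100% = vehicle plus saturating agonist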
# Hsp70 act: switches on Hsp70 transcription; activation, % at 10 µM; 0.04% of 200,000 active; HeLa Hsp70 promoter luciferase reporter, luminescence; scaled: vehicle 0, proteasome-inhibitor control 100%; AID 1203;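 active = activation above the mean across all tested compounds plus 3 SD, cutoff set per campaign, cut at about 5.5% in these data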;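 also: 100% = MG132 at 30 µM as the positive control and 0% = DMSO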
# * = called active by the depositor; / = not tested or not shown.
SMILES,NPY Y1 blocker,Wee1 degr inh,NPY Y2 blocker,NPY-Y1 PAM-ag,NPY-Y2 PAM-ag,Hsp70 act
COc1ccc2[nH]c3c(N4CCc5ccccc5C4)ncnc3c2c1,/,9.7*,/,-26.4,-4.7,/
COc1ccc(Cn2c(SCc3ccccc3C)nc3cc(OC)c(OC)cc3c2=N)cc1,48.4*,-1.5,44.2*,-16.5,28.4,-0.2
CCn1c(CNC(=O)Cc2ccc(OC)cc2)nnc1SCC(=O)Nc1nccs1,-5.3,10.7*,0.3,-14.5,-6.8,-0.4
O=C(N/N=C/c1cccc(C(F)(F)F)c1)c1ccccc1O,7.2,-1.3,/,2.3,-7.0,0.0
COc1cc(C(=O)N/N=C2\CCS(=O)(=O)c3ccc(F)cc32)cc(OC)c1OC,5.5,3.2,3.5,-14.6,10.6,-0.1
COCc1nnc(NS(=O)(=O)c2ccc(NC(C)=O)cc2)s1,-3.4,9.9*,-0.9,-7.1,-15.2,0.1
CCn1c(=N)n(CC(O)c2ccccc2)c2ccccc21 (stereo not given),-0.5,0.8,3.2,-25.2,2.7,-0.4
O=S1(=O)C=C(SCc2ccccc2)Nc2ccccc21,-3.2,1.8,-0.3,-17.0,-9.8,-0.1
O=C(O)c1ccc2nc(-c3ccco3)c(-c3ccco3)nc2c1,-1.0,6.8,/,15.8,1.6,0.8
O=C(CSc1n[nH]c(=O)[nH]c1=O)c1ccc([N+](=O)[O-])cc1,/,11.7*,/,26.7,-19.8,/
Cc1cccc(Cn2c(=O)n(Cc3ccco3)c(=O)c3ccccc32)c1,11.0,10.2*,3.6,-37.3,-20.6,-0.4
CCOC(=O)c1c(C)nc2sc3c(c2c1-c1ccc(OC)cc1)NC(c1ccc(OC)cc1)NC3=O (stereo not given),4.8,0.6,5.8,-17.4,14.5,-0.2
O=C(NCc1ccc(F)cc1)c1ccc(S(=O)(=O)Nc2cccc(C(F)(F)F)c2)cc1,-10.0,1.3,-1.4,48.4*,37.1*,-0.6
O=c1[nH]c(CSc2nc3ccccc3s2)nc2ccccc12,/,9.0*,/,-11.4,-2.9,/
COc1c(F)c(F)c(C(=O)Nc2ccc(-c3nc4ccccc4[nH]3)cc2)c(F)c1F,9.8,10.0*,/,-15.8,-34.4,-0.2
COc1ccc(-c2csc(Nc3ccc(C)cn3)n2)cc1,-4.0,9.6*,/,6.6,22.1,0.3
CCCN1Cc2cccc(C(=O)N3CCN(c4ccc(OC)cc4)CC3)c2C1=O,-4.4,-3.2,/,5.6,-3.8,-0.4
Cn1nnnc1NCc1c(F)cccc1Cl,-5.1,10.1*,1.7,-5.6,-25.5,-0.1
O=C(NCc1ccc2c(c1)OCO2)C1CC(c2ccc(Cl)cc2)=NO1 (stereo not given),4.5,8.8*,5.8,-18.8,-27.0,0.1
O=C(N/N=C/c1ccccc1)c1ccc(N2CCOCC2)c([N+](=O)[O-])c1,7.1,-0.3,3.1,0.4,-3.7,-0.2
CCOc1ccccc1OCCN1CCC(Cc2ccccc2)CC1,26.4*,0.6,17.2*,-28.5,-10.2,-0.2
O=C(NC1CCCCC1)C(c1cccs1)N(Cc1cccs1)C(=O)c1cccs1 (stereo not given),40.6*,0.4,18.4*,-48.7,-11.2,-0.1
COc1ccc(C(=O)Nc2nc3ccccc3s2)cc1OC,5.7,0.4,/,11.6,5.9,-0.2
Cc1ccc(C(=O)NC2CCc3ccccc3C2=O)cc1 (stereo not given),4.5,5.3,/,10.8,5.1,0.0
CCOC(=O)c1c(C)n(C)c2ccc(O)c(CN3CCCCC3)c12,18.1,5.2,9.1,-0.4,10.5,-0.5
SMILES,NPY Y1 blocker,Wee1 degr inh,NPY Y2 blocker,NPY-Y1 PAM-ag,NPY-Y2 PAM-ag,Hsp70 act
Cc1ccc(S(=O)(=O)N2CCOCC2)cc1NC(=O)CN(C)C1CCS(=O)(=O)C1 (stereo not given),/,9.0*,/,12.2,-12.3,/
Cc1nn(C)c(C)c1C1Nc2ccccc2C(=O)N1O (stereo not given),2.5,2.9,-2.9,7.4,9.9,-0.6
O=C(O)CCC(NC(=S)Nc1ccccc1)C(=O)O (stereo not given),/,1.2,/,-21.3,2.8,/
Cc1nc(NC(=O)c2cc3c(s2)CCCCC3)sc1C(=O)N(C)C,-4.4,4.9,3.0,-15.7,-5.4,-0.3
Cc1cc(C)n(/N=C/c2cccs2)c(=O)c1C#N,-1.0,10.8*,3.7,18.9,11.7,-0.5
Fc1cccc(Cl)c1CSc1nnc(COc2cccc3cccnc23)o1,2.3,1.1,6.7,-27.6,4.0,-0.2
O=C(c1ccc(CSc2nc3ccncc3[nH]2)cc1)N1CCCCCC1,/,-3.1,/,26.7,6.9,/
CC(C)Cn1cnc2c(c(-c3ccccc3)c(-c3ccccc3)n2Cc2ccco2)c1=N,40.2*,-0.8,76.2*,3.6,3.0,-0.3
CC(C)C[C@H](NC(=O)c1nc[nH]c1C(=O)NCCCCCNC(=O)OC(C)(C)C)C(=O)OCc1ccccc1,-12.8,-0.1,/,38.8*,36.0*,0.5
CCOc1ccc(N2C(=O)Nc3ccccc3C2(O)C(=O)NCc2ccc(C)cc2)cc1 (stereo not given),4.5,11.6*,/,12.5,4.9,-0.4
Cn1c(C(=O)Nc2ccccc2)cc2sccc21,4.0,6.4,-2.1,-8.4,-14.7,0.1
Cc1cccc(C)c1NC(=O)CCCSc1nnc(N)s1,4.2,4.6,/,5.2,-8.7,0.0
CN(C)Cc1ccccc1Sc1ccccc1Br,16.3,-2.9,9.5,-15.8,-4.2,-0.2
CCCCCCc1cc2cc(C(=O)OCC)c(=O)oc2cc1O,/,9.9*,/,-0.1,-0.3,/
CCN(CC)S(=O)(=O)c1cc(NC(=O)C(C)Nc2ccccc2N2CCOCC2)ccc1C (stereo not given),-2.5,9.8*,/,8.8,-9.7,-0.4
NC(=O)c1ccsc1NC(=O)c1coc2ccccc2c1=O,6.8,10.0*,/,2.6,8.5,0.6
O=C(Nc1cccc(-c2nc3ccccc3s2)c1)c1ccc2c(c1)OCO2,10.4,0.2,11.1,-29.7,-33.7,-0.3
CCC(CC)C(=O)c1c[nH]c(C(=O)N2CCN(c3ccc(OC)cc3)CC2)c1,0.7,4.3,/,10.1,15.3,0.0
CCOC(=O)C1=C(C)N(C)C(=S)NC1c1ccc(Cl)cc1 (stereo not given),8.3,9.9*,2.3,3.6,2.4,-0.1
CC(=O)N=c1c(C#N)cc2c(=O)n3cccc(C)c3nc2n1Cc1ccco1,/,9.1*,/,-8.0,18.1,/
O=C(O)CSc1nc2ccccc2c(=O)[nH]1,3.0,1.1,2.3,-5.4,-13.2,-0.3
